Measurements reported in ChEMBL document CHEMBL2169822, “Discovery and optimization of 1,3,4-trisubstituted-pyrazolone derivatives as novel, potent, and nonsteroidal farnesoid X receptor (FXR) selective antagonists” (J Med Chem, 2012).
The source made the active and inactive calls. The rule behind the calls is not given here.

Legend:
HEK-293T [1] = test: (§1) Antagonist activity at FXRalpha/RXRalpha expressed in HEK293T cells co-expressing GAL4 DBD assessed as inhibition of CDCA-induced transactivation after 18 hrs by luciferase reporter gene assay; type: functional, cell-based; details: Homo sapiens
Outline: (§2)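 FXR transactivation in HEK293T cells transiently transfected with pcDNA3.1-FXRα, pcDNA3.1-RXRα, pGL3-FXRE-Luc and pRL-SV40 Renilla vector. Medium was replaced 6 h after transfection with medium holding compound at varied concentrations, with or without 20 μM CDCA, for 18 h. Read-out was dual-luciferase. Three independent experiments.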

[2] = as §1; type: functional, cell-based; details: Homo sapiens, HEK-293T; outline: as §2
[3] = Antagonist activity at GST-tagged human recombinant FXRalphaLBD expressed in Escherichia coli BL21 cells assessed as inhibition of CDCA-induced SRC-1 co-activator association at 40 uM by HTRF assay; type: functional
Outline: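 HTRF coactivator recruitment: 10 nM GST-human FXRαLBD (residues 238–473, E. coli BL21(DE3)), 0.83 nM anti-GST-Eu cryptate, 100 nM biotin-SRC1 peptide, 41.75 nM SA/XL665. Buffer was 50 mM Hepes pH 7.0, 125 mM KF, 0.125% CHAPS, 0.05% dry milk. Compound alone or with CDCA, 30 min at room temperature. Signal was 1000×(668/620 nm). Primary screen at 40 μM; IC50 as mean ± SE, three experiments.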

Mus musculus = test: Reduction of hepatic cholesterol level in cholesterol-fed C57BL/6 mouse administered orally after 10 days; type: functional, organism-based
Outline: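 Male C57BL/6 mice, 8–12 weeks old, were randomized into five groups of nine. Control mice had ground chow; the other groups had chow with 2% cholesterol. Compound (50 or 100 mg/kg) or reference (100 mg/kg) was suspended in 0.5% CMC-Na and given by oral gavage; control and vehicle mice got 0.5% CMC-Na. Serum and hepatic triglyceride and total cholesterol were measured.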

[4] = biological target: T1, Progesterone receptor (Homo sapiens) (UniProt P06401); test: Agonist activity at recombinant PR-LBD expressed in HEK293T cells co-expressing GAL4 DBD at 20 uM by transactivation assay; type: functional, cell-based; details: HEK-293T
T1 sequence (whole entry): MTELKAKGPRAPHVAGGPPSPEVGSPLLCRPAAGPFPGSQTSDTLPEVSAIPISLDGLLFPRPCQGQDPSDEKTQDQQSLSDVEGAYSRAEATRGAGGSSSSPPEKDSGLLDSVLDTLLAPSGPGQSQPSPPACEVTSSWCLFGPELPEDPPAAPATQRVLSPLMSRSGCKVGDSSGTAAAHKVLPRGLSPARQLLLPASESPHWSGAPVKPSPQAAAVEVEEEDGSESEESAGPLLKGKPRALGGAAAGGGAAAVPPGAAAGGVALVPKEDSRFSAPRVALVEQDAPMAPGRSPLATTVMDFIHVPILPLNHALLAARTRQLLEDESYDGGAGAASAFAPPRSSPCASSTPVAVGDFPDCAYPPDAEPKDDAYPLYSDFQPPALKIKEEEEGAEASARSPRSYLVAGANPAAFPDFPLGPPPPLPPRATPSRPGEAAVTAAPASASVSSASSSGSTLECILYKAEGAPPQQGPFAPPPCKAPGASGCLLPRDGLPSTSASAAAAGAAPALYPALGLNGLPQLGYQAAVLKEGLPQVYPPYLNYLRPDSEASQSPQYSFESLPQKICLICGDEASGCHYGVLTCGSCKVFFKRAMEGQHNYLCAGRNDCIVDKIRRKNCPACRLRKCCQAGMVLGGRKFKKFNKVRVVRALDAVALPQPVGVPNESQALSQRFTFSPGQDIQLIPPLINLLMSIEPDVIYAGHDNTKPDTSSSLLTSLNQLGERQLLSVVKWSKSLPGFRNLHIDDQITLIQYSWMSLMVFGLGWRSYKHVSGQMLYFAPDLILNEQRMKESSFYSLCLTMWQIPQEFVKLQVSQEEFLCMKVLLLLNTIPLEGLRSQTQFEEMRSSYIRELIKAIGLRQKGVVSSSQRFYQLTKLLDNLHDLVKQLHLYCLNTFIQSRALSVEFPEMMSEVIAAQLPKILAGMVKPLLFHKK
Outline: (§3)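 One-hybrid assay in HEK293T cells cotransfected with a Gal4 DBD–NR-LBD fusion (RXRα, LXRα, GR, PR, PPARδ or PPARγ) plus UAS-TK-Luc reporter. Compound was 20 μM, given alone or with agonist: 9cRA 0.1 μM (RXRα), TO901317 0.5 μM (LXRα), dexamethasone 50 nM (GR), progesterone 100 nM (PR), GW1516 10 μM (PPARδ), rosiglitazone 10 μM (PPARγ). Luciferase read-out; three independent experiments.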

[5] = biological target: T2, Glucocorticoid receptor (Homo sapiens) (UniProt P04150); test: Antagonist activity at recombinant GR LBD expressed in HEK293T cells co-expressing GAL4 DBD assessed as inhibition of dexamethasone-induced transactivation at 20 uM by luciferase reporter gene assay; type: functional, cell-based; details: HEK-293T; outline: as §3
T2 sequence (whole entry): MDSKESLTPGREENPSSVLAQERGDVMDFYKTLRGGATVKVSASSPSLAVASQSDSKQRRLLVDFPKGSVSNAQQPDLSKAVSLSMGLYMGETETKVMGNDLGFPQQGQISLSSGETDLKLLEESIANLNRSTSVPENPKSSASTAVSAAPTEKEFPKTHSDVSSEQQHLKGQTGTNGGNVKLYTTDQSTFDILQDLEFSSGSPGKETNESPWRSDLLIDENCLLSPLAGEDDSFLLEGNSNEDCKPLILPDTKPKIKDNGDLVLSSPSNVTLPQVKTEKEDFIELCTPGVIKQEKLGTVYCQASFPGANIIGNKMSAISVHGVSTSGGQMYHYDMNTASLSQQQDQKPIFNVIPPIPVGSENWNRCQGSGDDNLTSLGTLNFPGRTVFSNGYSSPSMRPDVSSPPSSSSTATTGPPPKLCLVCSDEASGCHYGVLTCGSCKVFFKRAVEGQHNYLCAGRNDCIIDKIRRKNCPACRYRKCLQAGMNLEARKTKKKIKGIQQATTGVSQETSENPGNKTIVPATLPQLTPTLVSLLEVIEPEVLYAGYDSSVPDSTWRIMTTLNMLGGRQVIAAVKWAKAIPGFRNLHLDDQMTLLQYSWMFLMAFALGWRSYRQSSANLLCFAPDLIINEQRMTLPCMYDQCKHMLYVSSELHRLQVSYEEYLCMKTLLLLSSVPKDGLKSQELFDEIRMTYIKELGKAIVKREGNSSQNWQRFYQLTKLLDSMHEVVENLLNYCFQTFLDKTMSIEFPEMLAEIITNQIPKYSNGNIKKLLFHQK

HEK-293T [6] = test: Antagonist activity at FXRalphaLBD expressed in HEK293T cells co-expressing GAL4 DBD assessed as inhibition of CDCA-induced transactivation at 60 uM after 18 hrs by luciferase reporter gene assay; type: functional, cell-based; details: Homo sapiens
Outline: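 Mammalian one-hybrid assay in HEK293T cells cotransfected with pCMX-Gal4DBD-FXRαLBD, UAS-TK-Luc reporter and pRL-SV40 Renilla vector. Cells were exposed to vehicle or compound for 18 h, with or without 20 μM CDCA. Read-out was dual-luciferase. Three independent experiments.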

IC50 [2]: 25.6 µM
Activity [4]: inactive
inhibition [5]: inactive
Structure (SMILES): COc1cc(/C=C2\C(=O)N(c3cccc([N+](=O)[O-])c3)N=C2c2ccccc2)ccc1O
inhibition (HEK-293T [1]): Dose-dependent effect
inhibition at 40 µM [3]: 70.4%
Activity (Mus musculus): Dose-dependent effect
inhibition (HEK-293T [6]): Active
